In data set [1] the test system is Mus musculus. Briefly: Induction of interferon level >= 32 units/mL in ip dosed CD-1 mouse serum after 18 to 20 hrs by vesicular stomatitis virus plaque reduction assay. The settings on record: CD-1, Serum, read-out: MED. Type of data set: functional. In outline:
(§1)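 Female CD-1 mice (15 g; at least three per dose) received compound dissolved or suspended in sterile distilled water, orally or ip. They were bled 18–20 hr later and sera pooled. Interferon was titrated by plaque reduction in mouse L cells challenged with vesicular stomatitis virus, with an NIAID reference mouse interferon standard. MED was the lowest dose giving ≥32 units/ml. Top doses were 400 mg/kg po and 300 mg/kg ip.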
(In a plaque reduction assay, fewer plaques than in the control indicate reduced infectivity or spread.)

In data set [2] the test system is Mus musculus. Briefly: Induction of interferon level >= 32 units/mL in po dosed CD-1 mouse serum after 18 to 20 hrs by vesicular stomatitis virus plaque reduction assay. It counts as functional. The settings on record: CD-1, Serum, read-out: MED. Put shortly: as §1
The test system of data set [3] is Mus musculus. Nature of the data set: Induction of interferon level in CD-1 mouse serum at 400 mg/kg, po after 18 to 20 hrs by vesicular stomatitis virus plaque reduction assay. It counts as functional, organism-based. Details: dose 400 mg/kg. In outline:
(§2)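 Dosing was oral or ip in 15-g female CD-1 mice, at least three per dose level, with compound in sterile distilled water as a solution or suspension. Pooled sera were collected 18–20 hr after dosing. Interferon units/ml were quantified by a plaque reduction assay on mouse L cells with vesicular stomatitis virus challenge, run against an NIAID reference mouse interferon standard.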

Data set [4] relates to Mus musculus. Briefly: Induction of interferon level in CD-1 mouse serum at 100 mg/kg, ip after 18 to 20 hrs by vesicular stomatitis virus plaque reduction assay. Type of data set: functional, organism-based. Details: dose 100 mg/kg. In outline:
as §2

The subject of data set [5] is Mus musculus. Nature of the data set: Toxicity in CD-1 mouse at 300 mg/kg, ip. Type of data set: organism-based. More on the design: dose 300 mg/kg, route intraperitoneal. As to conditions: in vivo.

The results in this text go back to ChEMBL document CHEMBL3272265, “Interferon inducing activities of derivatives of 1,3-dimethyl-4-(3-dimethylaminopropylamino)-1H-pyrazolo(3,4-b)quinoline and related compounds” (J Med Chem, 1976).

Active and inactive are the calls of the source. The rule behind the calls is not given here.

For `Cc1nn(C)c2nc3ccccc3c(NCCCN3CCN(C)CC3)c12.Cl`, the minimal effective dose in the data set with Mus musculus [1] worked out at 300 mg/kg.

`Cc1nn(C)c2nc3cc(CO)ccc3c(NCCCN(C)C)c12.Cl`: the minimal effective dose came to 100 mg/kg in the data set with Mus musculus [1] and 200 mg/kg with Mus musculus [2].

Take `CN(C)CCCNc1c2ccccc2nc2ccccc12.Cl`: in the data set with Mus musculus [1], the minimal effective dose is not below 300 mg/kg. Moreover, the outcome in the data set with Mus musculus [3] was inactive.

On to `Cc1nn(C)c2nc3ccccc3c(NCCCN3CCNCC3)c12.Cl`, for which the minimal effective dose in the data set on Mus musculus [1] was found to be 100 mg/kg.

In the case of `Cc1nn(Cc2ccccc2)c2nc3ccccc3c(NCCCN(C)C)c12.Cl`, the outcome with Mus musculus [4] was inactive. Moreover, the Activity entry with Mus musculus [5] was “Toxic”.

In the case of `COc1cccc2c(NCCCN(C)C)c3c(C)nn(C)c3nc12.Cl`, the minimal effective dose in the data set on Mus musculus [1] was 50 mg/kg; with Mus musculus [2] it was 100 mg/kg.

Regarding `COc1ccc2nc3c(c(C)nn3C)c(NCCCN(C)C)c2c1.Cl`, in the data set on Mus musculus [2], the minimal effective dose was found to be 200 mg/kg. In the data set on Mus musculus [4], the result was inactive. Further, the Activity entry in the data set with Mus musculus [5] is recorded as “Toxic”.

Take `CCN(CC)CCCNc1c2ccccc2nc2c1c(C)nn2C.Cl`: the minimal effective dose in the data set with Mus musculus [1] stood at 300 mg/kg; in the data set on Mus musculus [2], 400 mg/kg.

As to `CCNc1ccc2nc3c(c(C)nn3C)c(NCCCN(C)C)c2c1.Cl`, the minimal effective dose in the data set on Mus musculus [1] was found to be 25 mg/kg; in the data set with Mus musculus [2], 50 mg/kg.

In the case of `Cc1nn(CCCN(C)C)c2nc3ccccc3cc12.Cl`, in the data set with Mus musculus [4], the outcome was inactive. Moreover, the Activity entry in the data set with Mus musculus [5] is reported as “Toxic”.

With `COc1cc(OC)c2c(NCCCN(C)C)c3c(C)nn(C)c3nc2c1.Cl`, the minimal effective dose in the data set with Mus musculus [1] and in the data set on Mus musculus [2] was 25 mg/kg each time.

Consider `Cc1nn(C)c2nc3cc(Cl)ccc3c(NCCCN(C)C)c12.Cl`, for which the minimal effective dose with Mus musculus [1] and with Mus musculus [2] was not below 100 mg/kg throughout.

Turning to `CCc1ccc2nc3c(c(C)nn3C)c(NCCCN(C)C)c2c1.Cl`, the minimal effective dose with Mus musculus [2] worked out at 200 mg/kg. In the data set with Mus musculus [4], the outcome was inactive. Moreover, the Activity entry in the data set with Mus musculus [5] was “Toxic”.

Consider `Cc1nn(C)c2nc3ccccc3c(NCCCCCN(C)C)c12.Cl`, for which the minimal effective dose in the data set with Mus musculus [1] was 150 mg/kg; in the data set with Mus musculus [2], 200 mg/kg.

As for `Cc1nn(C)c2nc3ccccc3c(NCCCN3CCCCC3)c12.Cl`, in the data set on Mus musculus [2], the minimal effective dose is 200 mg/kg. Also, the outcome with Mus musculus [4] was inactive. Also, the Activity result in the data set on Mus musculus [5] is listed as “Toxic”.

Regarding `CCc1ccc2c(NCCCN(C)C)c3c(C)nn(C)c3nc2c1.Cl`, the minimal effective dose in the data set with Mus musculus [2] was determined as 200 mg/kg. Besides, the result in the data set with Mus musculus [4] was inactive. In the data set with Mus musculus [5], the Activity result was “Toxic”.

For `Cc1nn(C)c2nc3ccccc3c(NCCCN(C)CCCN(C)C)c12.Cl`, the minimal effective dose in the data set with Mus musculus [1] was more than 300 mg/kg.

Consider `Cc1nn(C)c2nc3ncccc3c(NCCCN(C)C)c12.Cl`, for which, in the data set on Mus musculus [1], the minimal effective dose was not below 300 mg/kg.

For `Cc1nn(C)c2nc3ccccc3c(NCCCN)c12.Cl`, the minimal effective dose with Mus musculus [1] is not below 300 mg/kg.

Regarding `Cc1nn(C)c2nc3ccccc3c(NCCCCNc3c4ccccc4nc4c3c(C)nn4C)c12`, in the data set with Mus musculus [1], the minimal effective dose was not below 300 mg/kg.

In the case of `Cc1nn(CC(F)(F)F)c2nc3ccccc3c(NCCCN(C)C)c12.Cl`, in the data set on Mus musculus [4], the result was inactive. For the same molecule, the Activity result with Mus musculus [5] is “Toxic”.

Consider `CCCCN(CCCC)CCCNc1c2ccccc2nc2c1c(C)nn2C.Cl`, for which, in the data set on Mus musculus [4], the outcome was inactive. For the same molecule, the Activity entry with Mus musculus [5] is “Toxic”.

As to `Cc1nn(C)c2nc3ccc([N+](=O)[O-])cc3c(NCCCN(C)C)c12.Cl`, the result in the data set with Mus musculus [4] was inactive. In addition, in the data set on Mus musculus [5], the Activity entry is given as “Toxic”.

For the molecule `COc1cc2nc3c(c(C)nn3C)c(NCCCN(C)C)c2cc1OC.Cl`, the minimal effective dose in the data set on Mus musculus [1] and in the data set with Mus musculus [2] was 50 mg/kg throughout.

In the case of `CCc1n[nH]c2nc3ccccc3c(NCCCN(C)C)c12.Cl`, the outcome in the data set on Mus musculus [4] was inactive. For the same molecule, in the data set on Mus musculus [5], the Activity result is “Toxic”.

For `Cc1nn(C)c2nc3ccc(I)cc3c(NCCCN(C)C)c12.Cl`, the minimal effective dose in the data set on Mus musculus [2] is not below 400 mg/kg. For the same molecule, the result with Mus musculus [4] was inactive. In addition, the Activity result in the data set on Mus musculus [5] is reported as “Toxic”.

Turning to `Cc1nn(C)c2nc3ccccc3c(NN3CCN(C)CC3)c12.Cl`, the minimal effective dose in the data set on Mus musculus [1] was 300 mg/kg.

For the molecule `Cc1nn(C)c2nc3ccccc3c(NCc3cccnc3)c12.Cl`, in the data set with Mus musculus [4], the outcome was inactive. For the same molecule, the Activity result with Mus musculus [5] is given as “Toxic”.

As for `Cc1ccc2nc3c(c(C)nn3C)c(NCCCN(C)C)c2c1.Cl`, the minimal effective dose with Mus musculus [1] and with Mus musculus [2] was 50 mg/kg each time.

For `COc1cccc2nc3c(c(C)nn3C)c(NCCCN(C)C)c12.Cl`, the minimal effective dose with Mus musculus [1] and with Mus musculus [2] was 100 mg/kg each time.

For `Cc1nn(C)c2nc3ccccc3c(CNCCCN(C)C)c12.Cl`, in the data set on Mus musculus [1], the minimal effective dose was not below 300 mg/kg.

Regarding `CNCCCNc1c2ccccc2nc2c1c(C)nn2C.Cl`, the values for the minimal effective dose with Mus musculus [1] and with Mus musculus [2] were 150 mg/kg and 200 mg/kg, respectively.

Regarding `COC(=O)Cn1nc(C)c2c(NCCCN(C)C)c3ccccc3nc21.Cl`, in the data set on Mus musculus [4], the result was inactive. The Activity entry in the data set on Mus musculus [5] is “Toxic”.

Take `Cc1cccc2c(NCCCN(C)C)c3c(C)nn(C)c3nc12.Cl`: in the data set with Mus musculus [4], the result was inactive. Further, in the data set on Mus musculus [5], the Activity result is on record as “Toxic”.

Turning to `CCC1CCC(C)N(CCCNc2c3ccccc3nc3c2c(C)nn3C)C1.Cl` (centres undefined), in the data set on Mus musculus [4], the result was inactive. For the same molecule, the Activity result in the data set on Mus musculus [5] is listed as “Toxic”.

Consider `Cc1nn(C)c2nc3ccccc3c(NCCCNC(C)C)c12.Cl`, for which, in the data set with Mus musculus [1], the minimal effective dose is not below 300 mg/kg.

For `CCc1nn(C)c2nc3ccccc3c(NCCCN(C)C)c12.Cl`, in the data set with Mus musculus [2], the minimal effective dose was 200 mg/kg. The outcome with Mus musculus [4] was inactive. Moreover, the Activity entry in the data set with Mus musculus [5] is “Toxic”.

Take `CCN1CCCC(Nc2c3ccccc3nc3c2c(C)nn3C)C1.Cl` (centres undefined): in the data set on Mus musculus [1], the minimal effective dose is not below 300 mg/kg.

Regarding `Cc1cc2nc3c(c(C)nn3C)c(NCCCN(C)C)c2cc1C.Cl`, the values for the minimal effective dose with Mus musculus [1] and in the data set with Mus musculus [2] were 25 mg/kg and 50 mg/kg, respectively.

`Cc1nn(C)c2nc3c(ccc4ncccc43)c(NCCCN(C)C)c12.Cl`: the minimal effective dose with Mus musculus [1] and in the data set with Mus musculus [2] was 100 mg/kg in each case.

Consider `Cc1nn(C)c2nc3ccccc3c(NCCN3CCCC3)c12.Cl`, for which the outcome with Mus musculus [4] was inactive. The Activity result in the data set on Mus musculus [5] is “Toxic”.

Consider `Cc1nn(C)c2nc3ccccc3c(NCCCN3CCCC3=O)c12.Cl`, for which the outcome in the data set on Mus musculus [4] was inactive. The Activity entry with Mus musculus [5] is recorded as “Toxic”.

In the case of `Cc1nn(C)c2nc3ccccc3c(NCCCNC(C)(C)C)c12.Cl`, the minimal effective dose with Mus musculus [1] is not below 300 mg/kg.

In the case of `Cc1nn(C)c2nc3ccccc3c(NCCCN3CCOCC3)c12.Cl`, the minimal effective dose in the data set on Mus musculus [1] stood at 300 mg/kg. Further, in the data set with Mus musculus [3], the result was inactive.

On to `Cc1nn(C)c2nc3ccccc3c(NCCC3CCCN3C)c12.Cl` (centres undefined), for which the result with Mus musculus [4] was inactive. In the data set on Mus musculus [5], the Activity entry is given as “Toxic”.

Turning to `Cc1nn(C)c2nc3ccc(Cl)cc3c(NCCCN(C)C)c12.Cl`, the outcome with Mus musculus [4] was inactive. Besides, the Activity entry in the data set with Mus musculus [5] is “Toxic”.

As to `Cc1nn(C)c2nc3cc4ccccc4cc3c(NCCCN(C)C)c12.Cl`, the minimal effective dose in the data set on Mus musculus [1] is 100 mg/kg.

As for `Cc1ccc2c(NCCCN(C)C)c3c(C)nn(C)c3nc2c1C.Cl`, the minimal effective dose in the data set with Mus musculus [1] and with Mus musculus [2] was 200 mg/kg each time.

For the molecule `Cc1nn(C)c2nc3cc(C(F)(F)F)ccc3c(NCCCN(C)C)c12.Cl`, the outcome in the data set with Mus musculus [4] was inactive. Further, the Activity entry in the data set with Mus musculus [5] is on record as “Toxic”.

As for `COc1ccc2c(NCCCN(C)C)c3c(C)nn(C)c3nc2c1.Cl`, the minimal effective dose in the data set with Mus musculus [1] and in the data set with Mus musculus [2] was 50 mg/kg throughout.
